Laboratory results reported in ChEMBL document CHEMBL3779767, “Identification of potent and selective MTH1 inhibitors” (Bioorg Med Chem Lett, 2016).
The source made the active and inactive calls. The rule behind the calls is not given here.

Tests used:
[1] = system: Tyrosine-protein kinase ABL1 (Homo sapiens), P00519 [E255K]; test: Inhibition of partial length human ABL1 E255K mutant phosphorylation expressed in mammalian system at 1 uM
Procedure, shortened: (§1)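 Single-point screen within a 97-kinase profiling panel, with the test compound at 1 µM.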

[2] = Efflux ratio of permeability in MDCK cells; format: ADME, cell-based, Canis lupus familiaris; settings: dog
Procedure, shortened: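 Permeability measured across a confluent MDCK cell monolayer, with the efflux ratio reported alongside the permeability value.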

[3] = biological target: Tyrosine-protein kinase ABL1 (Homo sapiens) (UniProt P00519); test: Inhibition of partial length human ABL1 expressed in mammalian system at 1 uM; procedure, shortened: as §1
[4] = biological target: Tyrosine-protein kinase ABL1 (Homo sapiens) (UniProt P00519); test: Inhibition of partial length human ABL1 phosphorylation expressed in mammalian system at 1 uM; procedure, shortened: as §1
[5] = biological target: Serine/threonine-protein kinase B-raf (Homo sapiens) (UniProt P15056); test: Inhibition of partial length human BRAF expressed in mammalian system at 1 uM; procedure, shortened: as §1
[6] = system: Serine/threonine-protein kinase B-raf (Homo sapiens), P15056 [V600E]; test: Inhibition of partial length human BRAF V600E mutant expressed in mammalian system at 1 uM; procedure, shortened: as §1
Homo sapiens = organism: Homo sapiens; test: Inhibition of partial length human CDK11 expressed in bacterial system at 1 uM
Procedure, shortened: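 Single-concentration screen within a 97-kinase profiling panel (KinomeEdge), with the compound tested at one fixed concentration across all panel kinases.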

[7] = biological target: Cyclin-dependent kinase 2 (Homo sapiens) (UniProt P24941); test: Inhibition of partial length human CDK2 expressed in bacterial system at 1 uM; procedure, shortened: as §1
[8] = system: Epidermal growth factor receptor (Homo sapiens), P04626+P00533+Q15303+P21860 [L858R]; test: Inhibition of partial length human EGFR L858R mutant expressed in bacterial system at 1 uM
Procedure, shortened: (§2)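 Single-concentration screen at 1 µM test concentration, run as part of a commercial binding/activity profiling panel covering 97 kinases.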

[9] = biological target: Receptor tyrosine-protein kinase erbB-2 (Homo sapiens) (UniProt P04626); test: Inhibition of partial length human ERBB2 expressed in mammalian system at 1 uM; procedure, shortened: as §2
[10] = biological target: Receptor tyrosine-protein kinase erbB-4 (Homo sapiens) (UniProt Q15303); test: Inhibition of partial length human ERBB4 expressed in bacterial system at 1 uM; procedure, shortened: as §1
[11] = biological target: Mitogen-activated protein kinase 3 (Homo sapiens) (UniProt P27361); test: Inhibition of partial length human ERK1 expressed in bacterial system at 1 uM; procedure, shortened: as §1
[12] = biological target: Fibroblast growth factor receptor 2 (Homo sapiens) (UniProt P21802); test: Inhibition of partial length human FGFR2 expressed in bacterial system at 1 uM; procedure, shortened: as §1
[13] = biological target: Inhibitor of nuclear factor kappa-B kinase subunit beta (Homo sapiens) (UniProt O14920); test: Inhibition of partial length human IKKbeta expressed in mammalian system at 1 uM; procedure, shortened: as §1
[14] = biological target: Tyrosine-protein kinase JAK2 (Homo sapiens) (UniProt O60674); test: Inhibition of partial length human JAK2 JH1 catalytic domain expressed in mammalian system at 1 uM; procedure, shortened: as §1
[15] = biological target: Tyrosine-protein kinase JAK3 (Homo sapiens) (UniProt P52333); test: Inhibition of partial length human JAK3 JH1 catalytic domain expressed in mammalian system at 1 uM; procedure, shortened: as §1
[16] = biological target: Serine/threonine-protein kinase STK11 (Homo sapiens) (UniProt Q15831); test: Inhibition of partial length human LKB1 expressed in bacterial system at 1 uM; procedure, shortened: as §1
[17] = biological target: MAP kinase-activated protein kinase 2 (Homo sapiens) (UniProt P49137); test: Inhibition of partial length human MAPKAPK2 expressed in bacterial system at 1 uM; procedure, shortened: as §1
[18] = biological target: Dual specificity mitogen-activated protein kinase kinase 2 (Homo sapiens) (UniProt P36507); test: Inhibition of partial length human MEK2 expressed in mammalian system at 1 uM
Procedure, shortened: (§3)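 Single-concentration screen across a panel of 97 kinases, with the test compound at 1 uM.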

[19] = biological target: Platelet-derived growth factor receptor alpha (Homo sapiens) (UniProt P16234); test: Inhibition of partial length human PDGFRalpha expressed in mammalian system at 1 uM; procedure, shortened: as §3
[20] = biological target: Phosphatidylinositol 4-phosphate 3-kinase C2 domain-containing subunit beta (Homo sapiens) (UniProt O00750); test: Inhibition of partial length human PIK3C2beta expressed in mammalian system at 1 uM; procedure, shortened: as §3
[21] = biological target: Phosphatidylinositol 4,5-bisphosphate 3-kinase catalytic subunit alpha isoform (Homo sapiens) (UniProt P42336); test: Inhibition of partial length human PIK3Calpha expressed in mammalian system at 1 uM; procedure, shortened: as §3
[22] = biological target: Phosphatidylinositol 4,5-bisphosphate 3-kinase catalytic subunit gamma isoform (Homo sapiens) (UniProt P48736); test: Inhibition of partial length human PIK3Cgamma expressed in mammalian system at 1 uM; procedure, shortened: as §3
[23] = biological target: Serine/threonine-protein kinase pim-1 (Homo sapiens) (UniProt P11309); test: Inhibition of partial length human PIM1 expressed in bacterial system at 1 uM; procedure, shortened: as §3
[24] = biological target: Serine/threonine-protein kinase pim-3 (Homo sapiens) (UniProt Q86V86); test: Inhibition of partial length human PIM3 expressed in bacterial system at 1 uM; procedure, shortened: as §3
[25] = biological target: RAF proto-oncogene serine/threonine-protein kinase (Homo sapiens) (UniProt P04049); test: Inhibition of partial length human RAF1 expressed in bacterial system at 1 uM; procedure, shortened: as §3
[26] = biological target: Rho-associated protein kinase 2 (Homo sapiens) (UniProt O75116); test: Inhibition of partial length human ROCK2 expressed in mammalian system at 1 uM; procedure, shortened: as §3
[27] = biological target: NUAK family SNF1-like kinase 2 (Homo sapiens) (UniProt Q9H093); test: Inhibition of partial length human SNARK expressed in mammalian system at 1 uM; procedure, shortened: as §3
[28] = biological target: Proto-oncogene tyrosine-protein kinase Src (Homo sapiens) (UniProt P12931); test: Inhibition of partial length human SRC expressed in bacterial system at 1 uM; procedure, shortened: as §3
[29] = biological target: SRSF protein kinase 3 (Homo sapiens) (UniProt Q9UPE1); test: Inhibition of partial length human SRPK3 expressed in bacterial system at 1 uM; procedure, shortened: as §3
[30] = biological target: Serine/threonine-protein kinase 32C (Homo sapiens) (UniProt Q86UX6); test: Inhibition of partial length human YANK3 expressed in bacterial system at 1 uM; procedure, shortened: as §3
Liver microsome = test: Intrinsic clearance in human liver microsomes; format: ADME
[31] = Intrinsic clearance in mouse liver microsomes; format: ADME
[32] = Cytotoxicity against human WI38 cells assessed as change in phenotypic response measured after prolonged treatment; format: cell-based; settings: wi-38
A549 [33] = test: Antiproliferative activity against human A549 cells assessed as change in phenotypic response measured after prolonged treatment; format: functional, cell-based
SW480 = test: Antiproliferative activity against human SW480 cells assessed as change in phenotypic response measured after prolonged treatment; format: functional, cell-based
SAOS-2 = test: Antiproliferative activity against human Saos2 cells assessed as change in phenotypic response measured after prolonged treatment; format: functional, cell-based
[34] = Cytotoxicity against human WI38 cells assessed as change in phenotypic response up to 50 uM; format: cell-based; settings: wi-38
NCI-H460 = test: Antiproliferative activity against human NCI-H460 cells assessed as change in phenotypic response up to 50 uM; format: functional, cell-based
A549 [35] = test: Antiproliferative activity against human A549 cells assessed as change in phenotypic response up to 50 uM; format: functional, cell-based
UOK 262 = test: Antiproliferative activity against human UOK 262 cells assessed as change in phenotypic response measured after prolonged treatment; format: functional, cell-based

Chain of Tyrosine-protein kinase ABL1 (Homo sapiens) (P00519 whole entry): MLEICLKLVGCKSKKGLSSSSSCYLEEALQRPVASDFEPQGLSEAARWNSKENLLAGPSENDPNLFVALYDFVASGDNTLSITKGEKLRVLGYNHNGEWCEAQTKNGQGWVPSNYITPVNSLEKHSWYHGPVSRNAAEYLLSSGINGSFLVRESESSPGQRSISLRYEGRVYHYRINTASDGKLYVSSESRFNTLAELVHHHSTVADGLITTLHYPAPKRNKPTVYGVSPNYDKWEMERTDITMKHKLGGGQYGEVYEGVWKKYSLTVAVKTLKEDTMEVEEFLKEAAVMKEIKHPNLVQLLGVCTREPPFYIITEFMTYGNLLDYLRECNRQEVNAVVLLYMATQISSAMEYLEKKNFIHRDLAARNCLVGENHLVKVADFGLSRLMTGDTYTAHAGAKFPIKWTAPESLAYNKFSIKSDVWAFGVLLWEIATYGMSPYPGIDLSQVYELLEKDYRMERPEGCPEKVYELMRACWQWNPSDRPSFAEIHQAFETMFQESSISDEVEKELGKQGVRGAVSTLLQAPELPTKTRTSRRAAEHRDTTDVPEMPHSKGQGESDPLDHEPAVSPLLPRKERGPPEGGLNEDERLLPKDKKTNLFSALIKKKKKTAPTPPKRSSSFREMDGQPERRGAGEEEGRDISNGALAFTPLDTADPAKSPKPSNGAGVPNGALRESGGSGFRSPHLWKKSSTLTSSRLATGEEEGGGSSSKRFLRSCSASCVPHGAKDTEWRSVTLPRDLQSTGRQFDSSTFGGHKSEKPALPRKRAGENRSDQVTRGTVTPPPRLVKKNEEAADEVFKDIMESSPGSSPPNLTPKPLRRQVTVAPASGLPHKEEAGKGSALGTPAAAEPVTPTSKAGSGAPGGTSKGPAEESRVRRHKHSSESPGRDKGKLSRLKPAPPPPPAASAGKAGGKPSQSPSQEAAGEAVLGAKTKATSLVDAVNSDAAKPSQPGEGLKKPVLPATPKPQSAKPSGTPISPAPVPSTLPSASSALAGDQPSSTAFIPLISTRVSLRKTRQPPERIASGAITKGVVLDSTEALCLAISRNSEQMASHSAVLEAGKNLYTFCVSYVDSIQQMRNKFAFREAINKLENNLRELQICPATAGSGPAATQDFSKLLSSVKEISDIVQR
Chain of Fibroblast growth factor receptor 2 (Homo sapiens) (P21802 22-821 limits assumed): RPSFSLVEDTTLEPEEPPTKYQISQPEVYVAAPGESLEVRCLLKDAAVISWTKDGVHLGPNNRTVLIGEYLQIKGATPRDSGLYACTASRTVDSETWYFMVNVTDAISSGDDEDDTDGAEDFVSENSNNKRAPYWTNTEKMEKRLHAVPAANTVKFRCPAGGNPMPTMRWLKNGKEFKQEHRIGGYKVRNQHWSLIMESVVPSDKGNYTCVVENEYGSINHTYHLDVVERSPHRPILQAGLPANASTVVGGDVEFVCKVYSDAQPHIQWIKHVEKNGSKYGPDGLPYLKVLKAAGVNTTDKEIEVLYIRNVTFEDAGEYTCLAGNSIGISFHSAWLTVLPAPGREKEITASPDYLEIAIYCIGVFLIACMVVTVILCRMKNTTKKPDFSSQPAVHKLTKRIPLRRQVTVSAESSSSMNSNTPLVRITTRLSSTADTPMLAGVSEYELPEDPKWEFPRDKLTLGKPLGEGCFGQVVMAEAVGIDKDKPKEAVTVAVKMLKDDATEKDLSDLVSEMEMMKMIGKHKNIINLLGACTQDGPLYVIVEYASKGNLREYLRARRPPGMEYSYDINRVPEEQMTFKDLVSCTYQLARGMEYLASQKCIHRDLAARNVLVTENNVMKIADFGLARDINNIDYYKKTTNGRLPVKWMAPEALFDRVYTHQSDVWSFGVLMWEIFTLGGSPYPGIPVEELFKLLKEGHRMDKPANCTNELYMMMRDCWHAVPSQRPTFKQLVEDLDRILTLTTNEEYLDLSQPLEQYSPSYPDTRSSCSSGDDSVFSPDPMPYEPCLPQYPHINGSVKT
Chain of Tyrosine-protein kinase ABL1 (Homo sapiens), P00519 [E255K] (P00519 whole entry E255K): as the sequence (P00519 whole entry) above, with E255K counted along it
Chain of SRSF protein kinase 3 (Homo sapiens) (Q9UPE1 whole entry): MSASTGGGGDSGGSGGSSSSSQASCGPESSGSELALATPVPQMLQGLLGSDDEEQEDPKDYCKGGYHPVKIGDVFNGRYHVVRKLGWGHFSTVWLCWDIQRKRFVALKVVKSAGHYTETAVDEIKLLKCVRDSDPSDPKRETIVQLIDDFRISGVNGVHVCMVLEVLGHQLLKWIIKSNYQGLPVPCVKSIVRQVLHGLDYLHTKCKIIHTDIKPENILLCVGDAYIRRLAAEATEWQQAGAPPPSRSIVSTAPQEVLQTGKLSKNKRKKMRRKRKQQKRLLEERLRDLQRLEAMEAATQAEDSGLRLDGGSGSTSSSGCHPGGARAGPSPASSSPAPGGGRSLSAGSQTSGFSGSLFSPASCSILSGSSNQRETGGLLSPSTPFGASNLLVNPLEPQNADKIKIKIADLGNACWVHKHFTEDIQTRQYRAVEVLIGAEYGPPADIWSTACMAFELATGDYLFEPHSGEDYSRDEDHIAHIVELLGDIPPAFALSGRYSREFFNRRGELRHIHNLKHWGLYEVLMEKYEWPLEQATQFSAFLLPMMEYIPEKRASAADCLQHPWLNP
Chain of Tyrosine-protein kinase JAK2 (Homo sapiens) (O60674 whole entry, the tested form may be a part): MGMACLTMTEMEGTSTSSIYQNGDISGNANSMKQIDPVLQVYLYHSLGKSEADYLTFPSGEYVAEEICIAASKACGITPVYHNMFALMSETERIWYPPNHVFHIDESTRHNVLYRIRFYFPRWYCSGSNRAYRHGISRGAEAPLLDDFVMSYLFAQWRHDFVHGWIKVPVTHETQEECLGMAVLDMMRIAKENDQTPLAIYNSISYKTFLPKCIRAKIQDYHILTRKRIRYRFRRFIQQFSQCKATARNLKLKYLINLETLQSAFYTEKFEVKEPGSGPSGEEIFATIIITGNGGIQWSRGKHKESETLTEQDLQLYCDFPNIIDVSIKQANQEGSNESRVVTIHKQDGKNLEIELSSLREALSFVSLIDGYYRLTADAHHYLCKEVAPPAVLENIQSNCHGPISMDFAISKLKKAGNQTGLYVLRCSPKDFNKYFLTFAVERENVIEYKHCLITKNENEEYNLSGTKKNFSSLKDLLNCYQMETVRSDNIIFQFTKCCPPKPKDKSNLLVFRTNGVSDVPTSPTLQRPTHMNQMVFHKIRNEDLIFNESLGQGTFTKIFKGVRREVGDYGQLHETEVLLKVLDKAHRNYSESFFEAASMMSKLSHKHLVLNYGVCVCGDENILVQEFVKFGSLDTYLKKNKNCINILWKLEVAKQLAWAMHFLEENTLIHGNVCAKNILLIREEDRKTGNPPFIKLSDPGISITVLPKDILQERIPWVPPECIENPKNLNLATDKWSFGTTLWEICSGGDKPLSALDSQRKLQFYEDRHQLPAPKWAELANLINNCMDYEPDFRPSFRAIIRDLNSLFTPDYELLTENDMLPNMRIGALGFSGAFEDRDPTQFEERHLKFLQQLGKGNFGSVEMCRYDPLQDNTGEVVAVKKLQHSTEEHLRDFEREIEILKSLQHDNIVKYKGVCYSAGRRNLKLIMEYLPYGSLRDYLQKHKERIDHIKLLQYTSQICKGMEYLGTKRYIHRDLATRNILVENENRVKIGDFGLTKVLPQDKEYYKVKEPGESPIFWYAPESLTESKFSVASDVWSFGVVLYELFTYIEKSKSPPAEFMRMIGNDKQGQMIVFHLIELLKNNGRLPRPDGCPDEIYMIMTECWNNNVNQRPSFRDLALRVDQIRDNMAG
Chain of Phosphatidylinositol 4,5-bisphosphate 3-kinase catalytic subunit gamma isoform (Homo sapiens) (P48736 whole entry, looked up, canonical isoform): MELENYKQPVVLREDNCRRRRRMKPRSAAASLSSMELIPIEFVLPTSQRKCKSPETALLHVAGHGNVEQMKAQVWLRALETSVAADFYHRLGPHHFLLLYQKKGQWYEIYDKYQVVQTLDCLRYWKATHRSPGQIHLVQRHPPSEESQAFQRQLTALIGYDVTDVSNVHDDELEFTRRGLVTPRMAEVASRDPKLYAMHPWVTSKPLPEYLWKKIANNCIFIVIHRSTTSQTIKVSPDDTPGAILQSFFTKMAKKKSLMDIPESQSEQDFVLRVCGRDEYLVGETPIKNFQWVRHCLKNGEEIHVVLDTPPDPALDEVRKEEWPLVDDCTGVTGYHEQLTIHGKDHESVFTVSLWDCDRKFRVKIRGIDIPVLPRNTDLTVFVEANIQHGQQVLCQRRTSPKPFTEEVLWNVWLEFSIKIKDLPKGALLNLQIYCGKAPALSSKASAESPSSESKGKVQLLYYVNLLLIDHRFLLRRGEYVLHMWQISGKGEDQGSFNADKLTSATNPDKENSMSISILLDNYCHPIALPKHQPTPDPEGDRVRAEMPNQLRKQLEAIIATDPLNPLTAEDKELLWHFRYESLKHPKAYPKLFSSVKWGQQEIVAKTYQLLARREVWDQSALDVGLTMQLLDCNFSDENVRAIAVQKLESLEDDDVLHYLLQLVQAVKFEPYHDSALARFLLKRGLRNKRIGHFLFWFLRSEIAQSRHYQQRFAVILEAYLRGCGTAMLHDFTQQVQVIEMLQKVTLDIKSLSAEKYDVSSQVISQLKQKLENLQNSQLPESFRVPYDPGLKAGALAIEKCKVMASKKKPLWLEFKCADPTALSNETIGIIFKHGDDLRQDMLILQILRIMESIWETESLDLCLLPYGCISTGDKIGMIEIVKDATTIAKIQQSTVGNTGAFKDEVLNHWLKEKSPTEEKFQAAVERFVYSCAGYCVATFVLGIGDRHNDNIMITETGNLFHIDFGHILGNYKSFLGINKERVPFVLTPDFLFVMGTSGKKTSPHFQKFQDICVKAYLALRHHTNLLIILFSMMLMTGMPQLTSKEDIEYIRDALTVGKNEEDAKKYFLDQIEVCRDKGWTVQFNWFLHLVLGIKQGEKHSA

SMILES: Cc1cnc(N)nc1OCC(C)(C)CO
- inhibition [1]: inactive
- efflux ratio [2]: 0.8
- inhibition [3]: inactive
- inhibition [4]: inactive
- inhibition [5]: inactive
- inhibition [6]: inactive
- inhibition (Homo sapiens): inactive
- inhibition [7]: inactive
- inhibition [8]: inactive
- inhibition [9]: inactive
- inhibition [10]: inactive
- inhibition [11]: inactive
- inhibition [12]: inactive
- inhibition [13]: inactive
- inhibition [14]: inactive
- inhibition [15]: inactive
- inhibition [16]: inactive
- inhibition [17]: inactive
- inhibition [18]: inactive
- inhibition [19]: inactive
- inhibition [20]: inactive
- inhibition [21]: inactive
- inhibition [22]: inactive
- inhibition [23]: inactive
- inhibition [24]: inactive
- inhibition [25]: inactive
- inhibition [26]: inactive
- inhibition [27]: inactive
- inhibition [28]: inactive
- inhibition [29]: inactive
- inhibition [30]: inactive
- CLH (Liver microsome): 7.5 µL/min/mg
- CLH [31]: 60 µL/min/mg
- Activity [32]: Non-toxic
- Activity (A549 [33]): inactive
- Activity (SW480): inactive
- Activity (SAOS-2): inactive
- Activity [34]: Non-toxic
- Activity (NCI-H460): inactive
- Activity (A549 [35]): inactive
- Activity (UOK 262): inactive
